Experimental data as given in ChEMBL document CHEMBL1131294, “Universal template approach to drug design: polyamines as selective muscarinic receptor antagonists” (J Med Chem, 1998).

Columns and labels:
[1] = biological target: Muscarinic acetylcholine receptor M3 (Cavia porcellus, UniProt Q8VH26); assay: Antagonist affinity evaluated against Muscarinic acetylcholine receptor M3 in isolated guinea pig longitudinal Ileum.; format: functional, tissue-based; conditions: read-out: pA2 (converted)
Method in brief: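 Guinea pig left atria (M2, negative inotropism, electrically driven at 1 Hz) and ileum longitudinal muscle (M3, contraction). Agonist: arecaidine propargyl ester. Ileum: isotonic recording, at least 30 min equilibration. APE curves (0.01-0.5 µM) taken at 30-min intervals, the second curve serving as control. After 60 min antagonist incubation the curve was repeated. Dose ratios at agonist EC50, 3-6 antagonist concentrations, 4-6 replicates each; pA2 from Schild plots constrained to slope -1.0.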

[2] = biological target: Muscarinic acetylcholine receptor M2 (Cavia porcellus); assay: Antagonist affinity evaluated against Muscarinic acetylcholine receptor M2 in isolated guinea pig left atrium; conditions: read-out: pA2 (converted)
[3] = biological target: Muscarinic acetylcholine receptor M3 (Rattus norvegicus, UniProt P08483); assay: Inhibition of [3H]NMS binding to rat submaxillary gland Muscarinic acetylcholine receptor M3
Method in brief: (§1)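 Competition against 0.7-0.8 nM [3H]NMS using homogenates of rat heart (M2) or submaxillary gland (M3), 500 µg protein each, or NG 108-15 cells (M4), 600 µg protein. Incubation 2 h at 25 °C in 50 mM sodium phosphate pH 7.4 with 2 mM MgCl2 and 1% BSA. Nonspecific binding defined with 10 µM atropine. Filtration; Ki by Cheng-Prusoff; at least three experiments, each in triplicate.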

[4] = biological target: T1, Muscarinic acetylcholine receptor M4 (Rattus norvegicus, UniProt P08485); assay: […] to Muscarinic acetylcholine receptor M4; method in brief: as §1
T1 sequence (P08485 whole entry): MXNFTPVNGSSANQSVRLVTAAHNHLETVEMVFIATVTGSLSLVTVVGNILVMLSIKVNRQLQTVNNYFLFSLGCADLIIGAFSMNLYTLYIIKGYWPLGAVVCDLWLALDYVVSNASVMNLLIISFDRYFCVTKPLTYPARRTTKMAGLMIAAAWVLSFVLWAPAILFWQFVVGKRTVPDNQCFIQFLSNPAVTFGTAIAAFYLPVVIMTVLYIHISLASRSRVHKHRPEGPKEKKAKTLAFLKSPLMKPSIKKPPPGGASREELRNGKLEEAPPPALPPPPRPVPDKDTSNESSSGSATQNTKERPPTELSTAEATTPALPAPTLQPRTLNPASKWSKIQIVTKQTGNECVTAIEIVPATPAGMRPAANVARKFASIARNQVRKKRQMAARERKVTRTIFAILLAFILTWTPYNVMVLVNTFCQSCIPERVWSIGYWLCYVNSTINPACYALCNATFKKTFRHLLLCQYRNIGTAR

[5] = biological target: T2, Muscarinic acetylcholine receptor M2 (Rattus norvegicus, UniProt P10980); assay: Inhibition of [3H]NMS binding to rat heart Muscarinic acetylcholine receptor M2
T2 sequence (P10980 whole entry): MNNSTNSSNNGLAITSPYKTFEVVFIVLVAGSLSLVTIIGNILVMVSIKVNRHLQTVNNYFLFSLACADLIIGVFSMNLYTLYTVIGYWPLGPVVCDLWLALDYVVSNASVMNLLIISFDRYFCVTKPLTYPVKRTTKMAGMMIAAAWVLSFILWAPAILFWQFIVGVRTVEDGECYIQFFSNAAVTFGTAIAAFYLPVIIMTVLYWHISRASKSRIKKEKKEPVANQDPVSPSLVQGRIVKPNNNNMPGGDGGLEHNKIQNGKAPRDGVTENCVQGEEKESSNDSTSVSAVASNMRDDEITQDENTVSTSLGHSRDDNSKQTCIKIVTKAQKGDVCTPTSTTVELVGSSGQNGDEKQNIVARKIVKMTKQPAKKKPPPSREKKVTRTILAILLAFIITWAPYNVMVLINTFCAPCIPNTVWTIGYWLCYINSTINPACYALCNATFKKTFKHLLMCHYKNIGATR

[6] = biological target: T3, Muscarinic acetylcholine receptor M1 (Rattus norvegicus, UniProt P08482); assay: Binding affinity for rat cortex Muscarinic acetylcholine receptor M1
T3 sequence (P08482 whole entry): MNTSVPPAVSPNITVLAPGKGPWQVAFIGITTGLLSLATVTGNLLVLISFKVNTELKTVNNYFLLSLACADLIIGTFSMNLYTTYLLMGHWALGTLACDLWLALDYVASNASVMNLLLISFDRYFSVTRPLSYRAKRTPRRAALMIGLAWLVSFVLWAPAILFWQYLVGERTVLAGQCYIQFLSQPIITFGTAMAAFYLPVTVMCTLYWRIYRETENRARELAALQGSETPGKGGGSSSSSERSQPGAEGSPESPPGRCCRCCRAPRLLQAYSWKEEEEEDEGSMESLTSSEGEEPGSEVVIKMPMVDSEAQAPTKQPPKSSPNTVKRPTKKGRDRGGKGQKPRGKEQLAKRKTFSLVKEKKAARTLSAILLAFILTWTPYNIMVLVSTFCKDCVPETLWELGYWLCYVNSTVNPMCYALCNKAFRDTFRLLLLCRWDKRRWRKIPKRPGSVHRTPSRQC
Method in brief: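 Rat cerebral cortex homogenate (200 µg protein) competed against 5 nM [3H]pirenzepine. Incubation 2 h at 25 °C in 50 mM sodium phosphate pH 7.4 with 2 mM MgCl2 and 1% BSA. Nonspecific binding defined with 10 µM atropine. Filtration on PEI-soaked glass-fiber filters. Ki by Cheng-Prusoff; at least three experiments, each in triplicate.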

Sequence of Muscarinic acetylcholine receptor M3 (Cavia porcellus, UniProt Q8VH26) (Q8VH26 whole entry): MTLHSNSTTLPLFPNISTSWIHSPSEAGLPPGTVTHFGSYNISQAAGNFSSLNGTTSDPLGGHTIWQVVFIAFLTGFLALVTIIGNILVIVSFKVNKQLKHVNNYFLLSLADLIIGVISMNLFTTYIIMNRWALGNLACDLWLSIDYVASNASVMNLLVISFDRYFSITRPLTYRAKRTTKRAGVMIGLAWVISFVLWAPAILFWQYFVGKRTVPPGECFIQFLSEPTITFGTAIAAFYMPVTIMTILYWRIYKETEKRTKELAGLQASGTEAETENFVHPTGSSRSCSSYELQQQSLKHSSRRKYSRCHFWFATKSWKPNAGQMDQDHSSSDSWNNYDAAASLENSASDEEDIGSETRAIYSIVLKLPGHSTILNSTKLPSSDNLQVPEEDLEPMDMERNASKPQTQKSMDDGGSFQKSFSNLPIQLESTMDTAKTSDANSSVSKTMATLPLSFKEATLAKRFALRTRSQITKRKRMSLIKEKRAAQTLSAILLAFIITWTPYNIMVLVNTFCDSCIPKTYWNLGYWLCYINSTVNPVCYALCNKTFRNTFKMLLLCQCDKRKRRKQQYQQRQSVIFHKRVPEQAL
Sequence of Muscarinic acetylcholine receptor M3 (Rattus norvegicus, UniProt P08483) (P08483 whole entry): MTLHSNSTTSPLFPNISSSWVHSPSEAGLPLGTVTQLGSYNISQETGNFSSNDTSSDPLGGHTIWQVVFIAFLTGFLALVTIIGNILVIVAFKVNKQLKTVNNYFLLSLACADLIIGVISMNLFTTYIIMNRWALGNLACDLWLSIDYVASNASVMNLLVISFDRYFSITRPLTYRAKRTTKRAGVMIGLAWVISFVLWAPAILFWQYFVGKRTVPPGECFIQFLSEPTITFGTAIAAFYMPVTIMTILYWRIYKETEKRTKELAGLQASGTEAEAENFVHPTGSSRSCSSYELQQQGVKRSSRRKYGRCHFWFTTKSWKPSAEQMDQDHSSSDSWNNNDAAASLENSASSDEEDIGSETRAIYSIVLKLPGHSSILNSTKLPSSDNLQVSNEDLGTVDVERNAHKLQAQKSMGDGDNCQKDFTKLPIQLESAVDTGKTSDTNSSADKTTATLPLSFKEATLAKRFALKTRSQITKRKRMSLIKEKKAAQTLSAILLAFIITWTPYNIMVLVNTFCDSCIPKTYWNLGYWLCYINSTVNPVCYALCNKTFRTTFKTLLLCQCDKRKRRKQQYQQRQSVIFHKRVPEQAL

Kb [1] [nM] | Kb [2] [nM] | Ki [3] [nM] | Ki [4] [nM] | Ki [5] [nM] | Ki [6] [nM] | Compound
44.7 | 0.2 | 110 | 41.7 | 0.437 | 0.955 | CN(CCCCCCCCN(C)CCCCCCN(CC(=O)N1c2ccccc2NC(=O)c2ccccc21)CC(=O)N1c2ccccc2NC(=O)c2ccccc21)CCCCCCNCC(=O)N1c2ccccc2NC(=O)c2ccccc21
912 | 2.51 | 398 | 39.8 | 0.912 | 12.6 | CN(CCCCCCCCN(C)CCCCCCN(CC(=O)N1c2ccccc2NC(=O)c2cccnc21)CC(=O)N1c2ccccc2NC(=O)c2cccnc21)CCCCCCNCC(=O)N1c2ccccc2NC(=O)c2cccnc21
550 |  | 5750 | 158 |  | 50.1 | CN(CCCCCCCCN(C)C(=O)CCCCCN(CC(=O)N1c2ccccc2C(=O)Nc2cccnc21)CC(=O)N1c2ccccc2C(=O)Nc2cccnc21)C(=O)CCCCCNCC(=O)N1c2ccccc2C(=O)Nc2cccnc21
537 | 5.25 | 2570 | 36.3 | 20.9 | 14.5 | CN(CCCCCCCCN(C)CCCCCCNCC(=O)N1c2ccccc2NC(=O)c2cccnc21)CCCCCCNCC(=O)N1c2ccccc2NC(=O)c2cccnc21
1620 |  | 2510 | 158 |  | 25.1 | CN(CCCCCCCCN(C)CCCCCCN(CC(=O)N1c2ccccc2NC(=O)c2cccnc21)CC(=O)N1c2ccccc2NC(=O)c2cccnc21)CCCCCCN(CC(=O)N1c2ccccc2NC(=O)c2cccnc21)CC(=O)N1c2ccccc2NC(=O)c2cccnc21
112 |  | 115 | 2.82 |  | 14.8 | CN(CCCCCCCCN(C)CCCCCCNCC(=O)N1c2ccccc2NC(=O)c2ccccc21)CCCCCCNCC(=O)N1c2ccccc2NC(=O)c2ccccc21
2140 | 17.8 |  |  |  |  | CN(CCCCCCCCN(C)C(=O)CCCCCN(CC(=O)N1c2ccccc2C(=O)Nc2cccnc21)CC(=O)N1c2ccccc2C(=O)Nc2cccnc21)C(=O)CCCCCN(CC(=O)N1c2ccccc2C(=O)Nc2cccnc21)CC(=O)N1c2ccccc2C(=O)Nc2cccnc21
275 |  | 331 | 15.8 |  | 4.37 | CN(CCCCCCN)CCCCCCCCN(C)CCCCCCNCC(=O)N1c2ccccc2C(=O)Nc2cccnc21
4.79 |  | 3.02 | 1.45 |  | 0.501 | CN(CCCCCCN)CCCCCCCCN(C)CCCCCCNCCCC(=O)N1c2ccccc2C(=O)Nc2cccnc21
17 | 2.69 |  |  |  |  | CN(CCCCCCN)CCCCCCCCN(C)CCCCCCNCCC(=O)N1c2ccccc2C(=O)Nc2cccnc21

The next lines start with the compound.

Compound | Kb [1] [nM] | Kb [2] [nM] | Ki [3] [nM] | Ki [4] [nM] | Ki [5] [nM] | Ki [6] [nM]
CN(CCCCCCCCN(C)C(=O)CCCCCNCC(=O)N1c2ccccc2C(=O)Nc2cccnc21)C(=O)CCCCCNCC(=O)N1c2ccccc2C(=O)Nc2cccnc21 | 72.4 | 0.501 |  |  |  | 
COc1ccccc1CNCCCCCCNCCCCCCCCNCCCCCCNCc1ccccc1OC [METHOCTRAMINE] | 363 |  | 955 | 32.4 |  | 
CN(CCCCCCN)CCCCCCCCN(C)CCCCCCNCCCCC(=O)N1c2ccccc2C(=O)Nc2cccnc21 | 19.5 | 0.977 |  |  |  | 
CN(CCCCCCCCN(C)C(=O)CCCCCNCC(=O)N1c2ccccc2C(=O)Nc2cccnc21)C(=O)CCCCCN | 437 | 9.77 | 158 | 20 | 44.7 | 316
CN(CCCCCCCCN(C)CCCCCCN(CC(=O)N1c2ccccc2C(=O)Nc2cccnc21)CC(=O)N1c2ccccc2C(=O)Nc2cccnc21)CCCCCCNCC(=O)N1c2ccccc2C(=O)Nc2cccnc21 [TRIPITRAMINE] |  |  | 148 | 11.5 |  | 3.55
CN(CCCCCCCCN(C)C(=O)CCCCCNCCCCC(=O)N1c2ccccc2C(=O)Nc2cccnc21)C(=O)CCCCCN | 13.8 |  | 70.8 | 63.1 |  | 63.1
CN(CCCCCCCCN(C)C(=O)CCCCCNCCCC(=O)N1c2ccccc2C(=O)Nc2cccnc21)C(=O)CCCCCN | 1.86 | 0.457 |  |  |  | 
CN(CCCCCCCCN(C)C(=O)CCCCCN(CC(=O)N1c2ccccc2C(=O)Nc2cccnc21)CC(=O)N1c2ccccc2C(=O)Nc2cccnc21)C(=O)CCCCCN | 7240 | 5620 |  |  |  | 
CN(CCCCCCCCN(C)C(=O)CCCCCNCCC(=O)N1c2ccccc2C(=O)Nc2cccnc21)C(=O)CCCCCN | 18.2 | 9.12 |  |  |  | 
